This data set in a line: Toxicity liver stage against HepG2, at 10uM. The class given is cell-based. On the set-up: test concentration 10 uM, cell line HepG2-A16-CD81EGFP. The following applies: human, HepG2-A16-CD81EGFP cells; read-out: INHIBITION
The method, boiled down:
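Uninfected HepG2-A16-CD81EGFP cells, 3 × 10^3 per well, 1536-well, plated on prespotted compound at 10 μM final, parasite-free screening media added to match infected plates; puromycin 10 μM positive, DMSO 0.5% negative; run in parallel with 48 h PbLuc assay at 37 °C, 5% CO2; viability by CellTiter-Glo luminescence, normalized to controls.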
On to `CC(=O)N1CCN(CCNS(=O)(=O)c2c(F)cccc2F)CC1`, for which the cytotoxicity at 10 µM is -1.14%. Regarding `COCc1ncc(CN2CCC(Oc3ccccc3OC)CC2)cn1`, the cytotoxicity at 10 µM was -1.77%. `Cc1cccn2cc(CC(=O)N(CCN(C)C)CC3CCCO3)nc12` (configuration not stated): the cytotoxicity at 10 µM was 0.462%. The same measure for `Cc1noc(C)c1CN(C)Cc1csc(-c2ccc(F)cc2)n1`: 27.8%; for `CCc1ccsc1CNC(=O)CNC(=O)C(C)(C)C`: -4.08%. The same measure for `Cc1cnn(CC2CCCN2Cc2cn3ccsc3n2)c1` (configuration not stated): -1.75%. As for `Cc1cnc(N2CCCn3c(nnc3Cn3cccn3)C2)nc1`, the cytotoxicity at 10 µM amounted to 6.19%. For `N#CC1(C(=O)N2CCN(Cc3cscn3)CC2)CCCCC1`, the cytotoxicity at 10 µM is -3.27%. The result for `CCN1CC2(CC1=O)CN(C(C)=O)CCN(C(=O)NC(C)C)C2` (configuration not stated) reads 8.95%; that for `Cc1nn(C)c(C)c1S(=O)(=O)NCC(C)(O)c1ccc2c(c1)OCO2` (configuration not stated), 1.77%. As for `CC(C)CC(=O)N1CC(=O)c2sc(NC3CCCCC3)nc2C1`, the cytotoxicity at 10 µM is -7%. `COc1ccc(CN(C)C2CCN(C(=O)C(C)C)CC2)c2cccnc12`: the cytotoxicity at 10 µM amounted to 12.5%. Consider `O=C1CCN(C(=O)C2(c3ccc(F)cc3)CCOCC2)CCN1`, for which the cytotoxicity at 10 µM was -4.97%. For `Cc1cc(C)n(CC2CCCN2C(=O)Cc2csc(C)n2)n1` (configuration not stated), the cytotoxicity at 10 µM was 9.3%. Take `O=c1n(CCSCc2ccccc2Cl)nc2ccccn12`: the cytotoxicity at 10 µM was -7.68%. Take `O=C(NCC(F)(F)F)C1CSCN1S(=O)(=O)c1ccccc1F` (configuration not stated): the cytotoxicity at 10 µM is -16.3%.

For `CN1[C@@H](C(=O)NCC2CC2)C[C@H]2CN(Cc3ccsc3)C[C@H]21`, the cytotoxicity at 10 µM was -0.213%. `CCN(Cc1ccc2c(c1)OCO2)Cc1nc(C)no1`: the cytotoxicity at 10 µM is -6.49%.

Turning to `Cc1cc(CN[C@H](C(N)=O)[C@@H](C)O)c(C)s1`, the cytotoxicity at 10 µM was 9.5%.

As for `CC(C)CN1CC(C(=O)NCCc2ccc(OC(F)F)cc2)CC1=O` (configuration not stated), the cytotoxicity at 10 µM came to 5.04%. Consider `CC(C)N1CCCC(CNC(=O)CN(C)S(=O)(=O)c2ccccc2)C1` (configuration not stated), for which the cytotoxicity at 10 µM was -3.88%. With `CNC(=O)c1ccc(C2CN(c3cc(C)nc(N)n3)CCO2)nc1` (configuration not stated), the cytotoxicity at 10 µM worked out at 2.02%. The result for `CS(=O)(=O)CC(=O)NCC1OCCc2cn(CC3CC3)nc21` (configuration not stated) reads 3.45%; that for `COc1cccc(OCCCc2cc(C#N)ccn2)c1`, -9.72%; that for `CN1CCCC1(CCCc1cccnc1)C(=O)NCc1nccn1C` (configuration not stated), 0.732%.

`Cc1noc2ncnc(NC(CC(C)(C)C)c3cccnc3)c12` (configuration not stated): the cytotoxicity at 10 µM amounted to 1.41%.

On to `COc1cc(CNC2CCCN(c3ncccn3)C2)cc2c1OCO2` (configuration not stated), for which the cytotoxicity at 10 µM turned out to be 6.26%. The same measure for `c1ccc(-n2cc(CNCC3CCCN3c3cccnn3)cn2)cc1` (configuration not stated): -8.85%; for `COCCC1COC2(CCN(C(=O)CC3CCCC3)CC2)C1` (configuration not stated): -2.46%. The result for `Cn1nc2c(cc1=O)CN(Cc1nc(C(C)(C)C)no1)CC2` reads -2.86%; that for `O=C([C@@H]1CC[C@@H]2[C@@H](CCN2Cc2cccs2)O1)N1CCCCO1`, -2.33%. `CN(Cc1nc(C2CC2)no1)C(=O)C1COc2ccccc2C1` (configuration not stated): the cytotoxicity at 10 µM is -0.509%. As to `CCCc1n[nH]c(C2CN(C(=O)CCn3ccccc3=O)CCO2)n1` (configuration not stated), the cytotoxicity at 10 µM was -0.438%.

Consider `Cc1cc(C)n(CCC(=O)N2CCCC(n3cncn3)C2)n1` (configuration not stated), for which the cytotoxicity at 10 µM was -5.05%.

As for `Cn1cc(CCC(=O)N2CCCN(c3ncccc3C#N)CC2)cn1`, the cytotoxicity at 10 µM worked out at 2.88%. In the case of `c1ccc(CCN2CCN(C3CCOC4(CCOCC4)C3)CC2)nc1` (configuration not stated), the cytotoxicity at 10 µM was 2.1%. Consider `CCN1C(=O)CC(N(C)Cc2nc3ccccc3c(=O)[nH]2)C1=O` (configuration not stated), for which the cytotoxicity at 10 µM was found to be 2.06%. The result for `c1ccc(-c2ncc(CN3CCCCC3CCn3cccn3)cn2)nc1` (configuration not stated) reads -3.34%; that for `CCC(CN1CCCC1)NC(=O)Cc1c(C)[nH]c2c(C)cc(C)cc12` (configuration not stated), 14.6%.

With `Cc1cc(CNCc2c(C)nn(C)c2N2CCOCC2)no1`, the cytotoxicity at 10 µM was -8.11%. `COc1ccc(CN2C[C@@H]3OCC(=O)N(CC(N)=O)[C@@H]3C2)cc1`: the cytotoxicity at 10 µM is -4.54%.

Turning to `OCCOCc1n[nH]c2c1CN(Cc1cccs1)C2`, the cytotoxicity at 10 µM was 6.65%. `CC(=O)N1CCC2(CCCN(S(=O)(=O)c3ccc(F)cc3)C2)C1` (configuration not stated): the cytotoxicity at 10 µM was determined as 2.26%.

`O=C(NCCCNc1ccc(C(F)(F)F)cn1)c1ccc(F)cc1`: the cytotoxicity at 10 µM was -8.72%.

Consider `COc1ccc2c(c1)CCN(CCC(=O)O)CC2`, for which the cytotoxicity at 10 µM is -9.21%.

With `Cc1noc(-c2cccnc2N(C)Cc2cscn2)n1`, the cytotoxicity at 10 µM was -4.23%. In the case of `Cn1ccc(C(=O)NCCOc2ccc3c(c2)CCC3)cc1=O`, the cytotoxicity at 10 µM worked out at 3.68%. The same measure for `O=C1CCNC(=O)N1CC(=O)N1CCC1c1ccc(F)cc1` (configuration not stated): 7.46%; for `COc1cccc(-c2n[nH]cc2-c2nc(CN3CCCC3)no2)c1`: -23.2%. On to `Cn1cccc1C(=O)N1Cc2c(CN3CCCCC3)nn(C)c2C1`, for which the cytotoxicity at 10 µM came out at 1.25%. The same measure for `Cc1ccc(CN(CCCO)Cc2nc3ccccc3[nH]2)s1`: 7.18%.

Consider `O=C(O)C1(Cc2ccc(F)cc2F)CCCN(Cc2ccncc2)C1` (configuration not stated), for which the cytotoxicity at 10 µM was -2.74%. The same measure for `CC(C)n1cc(C(=O)NCCc2cn3ccsc3n2)cn1`: 8.67%; for `CCCn1nnnc1COc1cc(OC)ccc1C(N)=O`: -4.42%; for `COCC(=O)NC[C@H]1C[C@@H]2CCN1C[C@@H]2CN1CCc2ccccc2C1`: -1.33%. Regarding `Cc1cccnc1N1CCN(C(=O)CCc2cn3ccccc3n2)CC1`, the cytotoxicity at 10 µM is -6.21%. The result for `CS(=O)(=O)NCc1ncn2c1CN(C(=O)C1CCCCC1)CCC2` reads -71.2%; that for `COc1ccc(Cl)cc1CS(=O)(=O)CC(=O)NC(C)CCC(C)C` (configuration not stated), 11%. On to `O=S(=O)(CCN1CCCC1Cn1cncn1)c1ccccc1` (configuration not stated), for which the cytotoxicity at 10 µM was -21%.

`Cn1cc(CNc2ccc(CCN3CCC(C(N)=O)CC3)cc2)cn1`: the cytotoxicity at 10 µM was -6.21%. The result for `CCN1CCCN(C(=O)c2ccc(NC(=O)CC(C)C)c(C)c2)CC1` reads -8.04%; that for `O=C(c1ccc(Cl)c(Cl)c1)N1CCCCC1C1OCCO1` (configuration not stated), 9.25%; that for `O=C(NCc1ccc2c(c1)OCO2)c1ccc(N2CCCCCC2)nc1`, -6.78%. With `O=C(O)c1ccc(CNC(=O)C2CCN(C(=O)C3CCC3)CC2)s1`, the cytotoxicity at 10 µM was determined as 0.993%.

In the case of `CCOc1ccc(Cl)c(C(=O)NCCc2ncc[nH]2)n1`, the cytotoxicity at 10 µM was -11.2%. For `CN(C)CC(=O)N1CCC2(CC1)COC(COc1ccccn1)C2` (configuration not stated), the cytotoxicity at 10 µM is -3.14%. For the compound `Cc1ccsc1C(=O)NCc1ccnc(C2CCCOC2)n1` (configuration not stated), the cytotoxicity at 10 µM is -23.6%. As for `CCc1noc(CNc2nc(-c3cccnc3)nc3c2CCNCC3)n1`, the cytotoxicity at 10 µM is 0.562%. As to `COc1cccn(CC(=O)N2CCCC3(CCOCC3)C2)c1=O`, the cytotoxicity at 10 µM worked out at 8.78%.

In the case of `O=C(c1csc(-c2ccc(C(F)(F)F)cc2)n1)N1CCCNCC1`, the cytotoxicity at 10 µM came out at 6.24%. Regarding `CC(CN1CCCC1=O)NC(=O)c1cc(=O)[nH]c2ccc(Cl)cc12` (configuration not stated), the cytotoxicity at 10 µM was -7.14%. `NC(=O)c1cnc(NC(=O)CCc2ccco2)c(Cl)c1`: the cytotoxicity at 10 µM stood at 3.42%.

In the case of `COc1ccccc1CC(=O)N1CCCC(c2nccn2CC(N)=O)C1` (configuration not stated), the cytotoxicity at 10 µM is 12.9%. For `Cc1cc(N2CCCC(OC(=O)CCN3CCCC3=O)C2)nc(C)n1` (configuration not stated), the cytotoxicity at 10 µM came to 2.58%. The same measure for `Cc1cc(-c2cnc(NC3CC3)nc2-c2ccoc2C)on1`: 2.13%; for `CC(C)(CO)Nc1ccc(-c2nc(-c3ccccc3F)no2)cn1`: 9.62%; for `Cc1cccc(CNC(CN2CCN(C)CC2)c2ccccc2)c1` (configuration not stated): -3.61%. The result for `O=C(NCC1CCCO1)c1csc(Cc2ccccc2)n1` (configuration not stated) reads -110%; that for `CS(=O)(=O)c1cccc2c1CCCN2C(=O)Cc1cccc(F)c1`, 8.14%; that for `O=C(COCC1CC1)N1CCSCC1`, -21.2%.

Turning to `CNc1nc(C(=O)N2CCN(c3ccc(Cl)c(Cl)c3)CC2)cs1`, the cytotoxicity at 10 µM turned out to be 13.9%.

With `CCCC(=O)N(C)CC(=O)Nc1ccc(Br)cn1`, the cytotoxicity at 10 µM is -15.5%. For `CN(C)CCN1CCO[C@H]2CN(Cc3ccccn3)C[C@H]21`, the cytotoxicity at 10 µM was -1.91%. As to `CN(C)Cc1cnc2n1CCN(C(=O)NCc1ccccc1)CC2`, the cytotoxicity at 10 µM was -6.41%. For the compound `Cc1nc(C2CCCN2Cc2nccn2CC(F)(F)F)no1` (configuration not stated), the cytotoxicity at 10 µM is -16.5%. `O=C(c1ccccc1OCC1CC1)N1CCCC(n2ccnc2)C1` (configuration not stated): the cytotoxicity at 10 µM is -1.8%. The result for `COCCO[C@@H]1CCN(C(=O)c2ccnnc2)[C@H]1Cc1cnn(C)c1` reads 7.6%; that for `CN1C[C@@H]2CN(Cc3ccsc3)CCC[C@]2(C(=O)O)C1`, -141%; that for `O=C(NCCn1ccnc1C1CCOC1)c1cccnc1` (configuration not stated), -0.757%. For the compound `Cc1cnccc1CNCc1ccc(OC23CCCN(CC2)C3)cc1` (configuration not stated), the cytotoxicity at 10 µM is -12.3%.

As to `COC(=O)c1ccc(C2SCC(=O)Nc3c2cnn3C(C)(C)C)cc1` (configuration not stated), the cytotoxicity at 10 µM came to 2.06%. Consider `Cc1ccc(-c2nn(-c3cccc(F)c3)cc2CN(CCO)CCO)o1`, for which the cytotoxicity at 10 µM was 8.43%.

`CC1CCCN(c2ccccc2OCC(=O)NC2CCOCC2)C1` (configuration not stated): the cytotoxicity at 10 µM is -23.5%. With `Cc1ccc(CN2CCc3c(COC(C)C)nn(C)c3C2)s1`, the cytotoxicity at 10 µM was found to be 0.661%. Consider `CNS(=O)(=O)c1ccc(C(=O)N2CCCC(n3cccn3)C2)cc1` (configuration not stated), for which the cytotoxicity at 10 µM is -7.95%.

Take `Cc1cc(-c2cnc(N3CCCC3)nc2C(C)C)on1`: the cytotoxicity at 10 µM turned out to be 5.14%. On to `CN(CCCOc1ccccc1Cl)C(=O)CN1C(=O)CCNC1=O`, for which the cytotoxicity at 10 µM is -1.97%.

The record behind these values is ChEMBL document CHEMBL4513216, “Probing the Open Global Health Chemical Diversity Library for Multistage-Active Starting Points for Next-Generation Antimalarials” (ACS Infect Dis, 2020).
